These results are taken from ChEMBL document CHEMBL2203173 (J Med Chem, 2012).

Active and inactive are the calls of the source. No cut-off for these calls is given here.

Assay [1] relates to DMS-53. In words: Antitumor activity against human DMS53 cell xenografted BALB/c nu/nu mouse assessed as reduction in tumor volume at 7.5 mg/kg, po administered for 3 times a week measured after 20 days (reference value: 997 155 mm'3). The arrangement: dose 7.5 mg/kg. The class given is functional, organism-based. In a few lines:
(§1)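 DMS-53 xenograft nude mice gavaged 3 times/week with agent in 30% propylene glycol/saline or with vehicle alone. Net tumor volume followed for 20 days; the study ended when control tumors neared the 1000 mm3 ethical limit. Tumors excised and wet-weighed on day 20. n = 6–11 mice/condition, mean ± SD.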

The subject of assay [2] is DMS-53. The experiment in a line: Antitumor activity against human DMS53 cells xenografted in BALB/c nu/nu mouse assessed as reduction of tumor volume at 6 mg/kg, iv administered for 5 days a week measured after 21 days (RVb = 922 94 mm'3). The assay is classed as functional, organism-based. The arrangement: dose 6 mg/kg. In a few lines: (§2)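 Nude mice bearing DMS-53 xenografts began dosing once tumors reached 100 mm3. Agents given iv by tail vein 5 days/week in vehicle of 30% propylene glycol/saline, with vehicle controls. Net tumor volume followed for 21 days. Mice sacrificed on day 21 and tumors excised and wet-weighed.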
For orientation: Xenograft models place foreign cells or tissue in a host animal.

In assay [3] the test system is DMS-53. In words: Antitumor activity against human DMS53 cells xenografted in BALB/c nu/nu mouse assessed as reduction of tumor volume at 3 mg/kg, iv administered for 5 days a week measured after 21 days (RVb = 922 94 mm'3). The class given is functional, organism-based. Set-up: dose 3 mg/kg. In a few lines:
as §2

Assay [4] has as its system DMS-53. In words: Antitumor activity against human DMS53 cell xenografted BALB/c nu/nu mouse assessed as reduction in tumor volume at 10 mg/kg, po administered for 3 times a week measured after 20 days (reference value: 997 155 mm'3). The arrangement: dose 10 mg/kg. The assay is classed as functional, organism-based. The procedure, abridged: as §1
For assay [5], the system named is SK-N-MC. The experiment in a line: Antiproliferative activity at human SK-N-MC cells after 72 hrs by MTT assay. The assay is classed as functional, cell-based. In general terms: Formazan colour is commonly taken as a measure of viable cells.
Assay [6] concerns SK-N-MC. The experiment in a line: Inhibition to 59Fe uptake from 59Fe-transferrin in human SK-N-MC cells at 25 uM after 3 hrs relative to Dp4eT.
In assay [7] the test system is A549. The experiment in a line: Ratio of compound IC50 to DFO IC50 for human A549 cells. The class given is functional. The procedure, abridged: (§3)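 A549 human non-small cell lung carcinoma cells were exposed to agents for 72 h. IC50 is the concentration that inhibits cell growth to 50% of the untreated control. Values are mean ± SD of three experiments. The ratio is the compound IC50 divided by the IC50 of the reference chelator (DFO or NIH) from the same assay.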

The test system of assay [8] is A549. The experiment in a line: Ratio of compound IC50 to NIH IC50 for human A549 cells. The assay is classed as functional. The procedure, abridged: as §3
Assay [9] relates to A549. The experiment in a line: Antiproliferative activity at human A549 cells after 72 hrs by MTT assay. The class given is functional, cell-based.
Assay [10] deals with DMS-53. In words: Antiproliferative activity at human DMS53 cells after 72 hrs by MTT assay. The class given is functional, cell-based.
The next assay relates to MRC5. In words: Antiproliferative activity at human MRC5 cells after 72 hrs by MTT assay. The assay is classed as functional, cell-based. The settings on record: MRC5, 72 h.
The test system of assay [11] is SK-N-MC. In words: Induction of 59Fe mobilization in human SK-N-MC cells at 25 uM after 3 hrs by gamma-scintillation counter. The class given is functional. In a few lines: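 SK-N-MC cells prelabeled with 59Fe-transferrin (0.75 μM) for 3 h/37 °C, then washed four times on ice with ice-cold PBS. Cells reincubated with or without chelators (25 μM) for 3 h/37 °C. Released 59Fe given as % of cellular 59Fe. Mean ± SD of three experiments.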

In assay [12] the test system is SK-N-MC. The experiment in a line: Inhibition to 59Fe uptake from 59Fe-transferrin in human SK-N-MC cells at 25 uM after 3 hrs. The class given is functional. The arrangement: scale not given: the % may be the effect or the level left. The procedure, abridged: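 SK-N-MC cells labeled with 59Fe-transferrin (0.75 μM) for 3 h/37 °C with or without chelators (25 μM). Cells washed four times on ice with ice-cold PBS. Internalized 59Fe separated with Pronase (1 mg/mL) and expressed as % of control. Mean ± SD of three experiments.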

As for `CCN(C)C(=S)NN=C(c1ccccn1)c1ccccn1` [listing 1 of 2 here], the result with DMS-53 [1], in the assay on DMS-53 [2], in the assay with DMS-53 [3] and with DMS-53 [4] was Active.

Consider `CCN(CC)C(=S)NN=C(c1ccccn1)c1ccccn1`, for which the IC50 (as a rule, the point on the concentration scale where inhibition reaches its midpoint) in the assay on SK-N-MC [5] stood at 5 nM. Besides, in the assay with SK-N-MC [6], the Ratio stood at 2.

For the compound `CCN(C)C(=S)NN=C(c1ccccn1)c1ccccn1` [listing 2 of 2 here], the “Ratio IC50” value in the assay on A549 [7] and in the assay with A549 [8] was 137 each time. For the same compound, the IC50 was 10 nM in the assay on A549 [9] (a549), 8 nM with DMS-53 [10] (dms-53) and 4 nM in the assay with SK-N-MC [5].

`CCN(CC)C(=S)N/N=C(\c1ccccc1)c1ccccn1` returned an IC50 in the assay on SK-N-MC [5] of 11 nM.

Turning to `COc1cc([C@@H]2c3cc4c(cc3[C@@H](O[C@@H]3O[C@@H]5CO[C@@H](C)O[C@H]5[C@H](O)[C@H]3O)[C@H]3COC(=O)[C@H]23)OCO4)cc(OC)c1O` [ETOPOSIDE], the IC50 in the assay with A549 [9] (Homo sapiens, A549, 72 h) was determined as 800 nM; in the assay with DMS-53 [10] (Homo sapiens, DMS-53, 72 h) it was 1500 nM.

For `CC(=O)N(O)CCCCCNC(=O)CCC(=O)N(O)CCCCCNC(=O)CCC(=O)N(O)CCCCCN` [DEFEROXAMINE], the IC50 is greater than 10000 nM in the assay with MRC5; 7500 nM with A549 [9] (Homo sapiens, A549, 72 h); 10000 nM in the assay with DMS-53 [10] (Homo sapiens, DMS-53, 72 h). Further, the Activity is 15.2% in the assay with SK-N-MC [11] and 84% in the assay on SK-N-MC [12].

As to `Nc1ccn([C@@H]2O[C@H](CO)[C@@H](O)C2(F)F)c(=O)n1` [GEMCITABINE], the IC50 with A549 [9] (Homo sapiens, A549, 72 h) came to 20 nM; in the assay on DMS-53 [10] (Homo sapiens, DMS-53, 72 h), 9 nM.
